The test system of data set [1] is Ribosomal protein S6 kinase beta-1 (Homo sapiens), P23443 [T412E]. The data set can be described thus: Inhibition of recombinant human His6-tagged S6K1 T412E mutant (1 to 421 residues) expressed in baculovirus infected Sf21 cells assessed as remaining activity at 1 uM using KKRNRTLTV as substrate incubated for 30 mins in presence of [gamma-33P]ATP by filter binding method relative to control. Put shortly: (§1)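 Incubations ran robotically for 30 min at room temperature (21 °C) under linear conditions. Results are percent activity remaining versus controls without compound, as the mean of triplicates ± S.D.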

For data set [2], the target named is Serine/threonine-protein kinase pim-3 (Homo sapiens) (UniProt Q86V86). The data set can be described thus: Inhibition of recombinant human N-terminal His6-tagged PIM3 (2 to 326 residues) expressed in baculovirus infected Sf21 cells assessed as remaining activity at 1 uM using RSRHSSYPAGT as substrate incubated for 30 mins in presence of [gamma-33P]ATP by filter binding method relative to control.

The next data set has as its target mTORC1 (Homo sapiens) (UniProt P42345+Q8N122+Q9BVC4). The conditions noted are these: HEK293, dose 30-1000 nM, time 30.0 min.
The target of data set [3] is Tyrosine-protein kinase Lck (Homo sapiens) (UniProt P06239). The data set can be described thus: Inhibition of recombinant human N-terminal His6-tagged LCK (2 to 509 residues) expressed in baculovirus infected Sf21 cells assessed as remaining activity at 1 uM using KVEKIGEGTYGVVYK as substrate incubated for 30 mins in presence of [gamma-33P]ATP by filter binding method relative to control. An outline of the steps: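 Assays ran 30 min at 21 °C, robotically and in the linear range. Remaining activity is given relative to incubations lacking compound, as the average of triplicate determinations ± S.D.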

The target of data set [4] is Mitogen-activated protein kinase 8 (Homo sapiens) (UniProt P45983). The data set can be described thus: Inhibition of recombinant human His6-tagged JNK1alpha1 (1 to 384 residues) expressed in baculovirus infected Sf21 cells assessed as remaining activity at 1 uM using ATF2 as substrate incubated for 30 mins in presence of [gamma-33P]ATP by filter binding method relative to control. An outline of the steps:
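Robotic radiometric panel assay, 30 min at room temperature (21 °C), with 10 mM magnesium acetate. […] Compound at 1 or 10 µM. Residual activity expressed relative to compound-free control; triplicate average ± S.D.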

For another data set, the system named is MEF. The data set can be described thus: Induction of cell cycle arrest in mLST8 knockout MEF cells assessed as accumulation at G1 phase at 3 uM incubated for 1 to 3 days by propidium iodide staining based flow cytometric analysis (reference value: 22.2 +/- 0.59%). It is filed as toxicity. The conditions noted are these: mouse, time 1-3 day.
For data set [5], the target named is Tyrosine-protein kinase SYK (Homo sapiens) (UniProt P43405). The experiment in a line: Inhibition of recombinant human N-terminal His6-tagged SYK (1 to 635 residues) expressed in baculovirus infected Sf21 cells assessed as remaining activity at 10 uM using Poly (Glu,Tyr) as substrate incubated for 30 mins in presence of [gamma-33P]ATP by filter binding assay relative to control.

Data set [6] has as its target Dual specificity tyrosine-phosphorylation-regulated kinase 3 (Homo sapiens) (UniProt O43781). The data set can be described thus: Inhibition of recombinant human N-terminal GST-tagged DYRK3 (1 to 588 residues) expressed in Escherichia coli assessed as remaining activity at 1 uM using KKISGRLSPIMTEQ as substrate incubated for 30 mins in presence of [gamma-33P]ATP by filter binding method relative to control. An outline of the steps:
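Radiometric kinase panel run robotically at 21 °C for 30 min, linear in time and enzyme. […] Activity expressed as percentage of control without inhibitor; triplicate determinations.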

Data set [7] addresses Serine/threonine-protein kinase pim-1 (Homo sapiens) (UniProt P11309). The data set can be described thus: Inhibition of recombinant human N-terminal His6-tagged PIM1 (2 to 313 residues) expressed in baculovirus infected Sf21 cells assessed as remaining activity at 1 uM using RSRHSSYPAGT as substrate incubated for 30 mins in presence of [gamma-33P]ATP by filter binding method relative to control. An outline of the steps:
as §1

Data set [8] addresses Ephrin type-A receptor 2 (Homo sapiens) (UniProt P29317). The data set can be described thus: Inhibition of recombinant human N-terminal GST-tagged EPHA2 (591 to 976 residues) expressed in Escherichia coli assessed as remaining activity at 1 uM using Poly (Glu,Tyr) as substrate incubated for 30 mins in presence of [gamma-33P]ATP by filter binding method relative to control. An outline of the steps: (§2)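 Run robotically for 30 min at 21 °C under linear conditions. Compound at 1 or 10 µM. Percentage activity remaining versus control without compound, triplicate mean ± S.D.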

Data set [9] concerns the target Dual specificity tyrosine-phosphorylation-regulated kinase 1A (Homo sapiens) (UniProt Q13627). The data set can be described thus: Inhibition of recombinant human N-terminal GST-tagged DYRK1A (1 to 502 residues) expressed in Escherichia coli assessed as remaining activity at 1 uM using KKISGRLSPIMTEQ as substrate incubated for 30 mins in presence of [gamma-33P]ATP by filter binding method relative to control. An outline of the steps:
as §2

Data set [10] deals with Dual specificity mitogen-activated protein kinase kinase 1 (Homo sapiens) (UniProt Q02750). The experiment in a line: Inhibition of recombinant human MKK1 (2 to 393 residues) expressed in Escherichia coli at 10 uM using MBP as substrate incubated for 30 mins in presence of [gamma-33P]ATP by filter binding method relative to control. Put shortly: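 Kinase panel run robotically at 21 °C for 30 min, linear in time and enzyme. […] Compound tested at 1 or 10 µM. Activity given as percentage of incubations without compound, mean of triplicates ± S.D.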

Data set [11] deals with Mitogen-activated protein kinase 15 (Homo sapiens) (UniProt Q8TD08). The data set can be described thus: Inhibition of recombinant human N-terminal His6-tagged ERK8 (2 to 544 residues) expressed in baculovirus infected Sf21 cells assessed as remaining activity at 10 uM using MBP as substrate incubated for 30 mins in presence of [gamma-33P]ATP by filter binding method relative to control. An outline of the steps:
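Radiometric kinase panel run robotically at room temperature (21 °C) for 30 min, linear in time and enzyme. […] Activity is expressed as percent of control without compound, from triplicate determinations ± S.D.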

Data set [12] has as its target Vascular endothelial growth factor receptor 1 (Homo sapiens) (UniProt P17948). The experiment in a line: Inhibition of recombinant human N-terminal GST-tagged VEGFR1 (784 to 1338 residues) expressed in baculovirus infected Sf21 cells assessed as remaining activity at 10 uM using KKKSPGEYVNIEFG as substrate incubated for 30 mins in presence of [gamma-33P]ATP by filter binding assay relative to control. Put shortly:
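Panel assays were run for 30 min at 21 °C, within the linear range for time and enzyme. […] Results are percent activity remaining relative to compound-free control, averaged from triplicate ± S.D.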

In data set [13] the target is Mitogen-activated protein kinase 1 (Homo sapiens) (UniProt P28482). The data set can be described thus: Inhibition of recombinant human N-terminal GST-tagged ERK2 (2 to 360 residues) expressed in Escherichia coli assessed as remaining activity at 1 uM using MBP as substrate incubated for 30 mins in presence of [gamma-33P]ATP by filter binding method relative to control. An outline of the steps:
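Incubation was 30 min at room temperature (21 °C) under conditions linear with time and enzyme amount. Activity is reported as percent of control lacking compound, triplicate mean ± S.D.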

What is called inhibition is the share of the control response that was lost under treatment.

Active and inactive are the calls of the source. The calls are words filed in the database; no cut-off is given here.

For the molecule `COc1ccc(-c2ccc3c(N4CCOCC4)nc(N4C[C@@H](C)O[C@@H](C)C4)nc3n2)cc1CO` [Ku-0063794], the Activity came to 104% in data set [1]; 114% in data set [2]; 69% in [3]; 80% in [4]; 47.3% with MEF; 83% in [5]. The Activity in data set [6] came out at 88%; in [7] it was 89%; in data set [8] it was 108%; in [9], 94%; in data set [11] it was 92%; in data set [12], 92%. Also, in data set [13], the Activity was 102%. Besides, the inhibition result at mTORC1 (Homo sapiens) was “Active”. The inhibition in [10] is 55%.

These data come from ChEMBL document CHEMBL5678799 (Biochem J, 2009).
